Test results as given in ChEMBL document CHEMBL1152988, “Mutated response regulator graR is responsible for phenotypic conversion of Staphylococcus aureus from heterogeneous vancomycin-intermediate resistance to vancomycin-intermediate resistance” (2008).
≈ marks a conversion by molar mass, not a printed value.

Assays:
[1] = test system: Staphylococcus aureus; assay: Antibacterial activity against heterogeneous vancomycin-intermediate Staphylococcus aureus Mu3 harboring shuttle vector pYT3 after 24 hrs by agar dilution method; type: functional; conditions: Mu3, 24 h
In short: (§1)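 Host carries shuttle vector pYT3, either empty or carrying PCR-cloned graR (SA0614) from N315 (intact) or Mu50 (N197S mutant), introduced by electroporation and sequence-verified. MICs were determined by agar dilution per CLSI, with vancomycin MIC in BHI agar. Glycopeptides and daptomycin were tested at 1-mg/liter linear steps, oxacillin by twofold dilutions. Plates were read at 24 h and 48 h.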

[2] = test system: Staphylococcus aureus; assay: Antibacterial activity against heterogeneous vancomycin-intermediate Staphylococcus aureus Mu3 after 48 hrs by agar dilution method; type: functional; conditions: Mu3, 48 h
In short: (§2)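 Agar dilution MICs per CLSI, with vancomycin MIC in BHI agar. Vancomycin, teicoplanin and daptomycin were tested at linear 1-mg/liter concentration steps; oxacillin was tested by twofold dilutions. Plates were read at 24 h and again at 48 h so a slow-growing resistant subpopulation would not be missed. graSR-null mutants were made by allelic exchange, replacing graSR with a cat cassette.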

[3] = test system: Staphylococcus aureus; assay: Antibacterial activity against heterogeneous vancomycin-intermediate Staphylococcus aureus Mu3 harboring mutated graR gene after 48 hrs by agar dilution method; type: functional; conditions: Mu3, 48 h; in short: as §1
[4] = test system: Staphylococcus aureus; assay: Antibacterial activity against heterogeneous vancomycin-intermediate Staphylococcus aureus Mu3 harboring intact graR gene after 48 hrs by agar dilution method; type: functional; conditions: Mu3, 48 h; in short: as §1
[5] = test system: Staphylococcus aureus; assay: Antibacterial activity against vancomycin-intermediate Staphylococcus aureus Mu50 after 48 hrs by agar dilution method; type: functional; conditions: Mu50, 48 h; in short: as §2
[6] = test system: Staphylococcus aureus; assay: Antibacterial activity against graSR gene knockout vancomycin-susceptible Staphylococcus aureus N315 after 24 hrs by agar dilution method; type: functional; conditions: N315, 24 h; in short: as §2
[7] = test system: Staphylococcus aureus; assay: Antibacterial activity against heterogeneous vancomycin-intermediate Staphylococcus aureus Mu3 harboring intact graR gene after 24 hrs by agar dilution method; type: functional; conditions: Mu3, 24 h; in short: as §1
[8] = test system: Staphylococcus aureus; assay: Antibacterial activity against graSR gene knockout vancomycin-susceptible Staphylococcus aureus N315 after 48 hrs by agar dilution method; type: functional; conditions: N315, 48 h; in short: as §2
[9] = test system: Staphylococcus aureus; assay: Antibacterial activity against mutated graSR gene knockout vancomycin-susceptible Staphylococcus aureus N315 after 24 hrs by agar dilution method; type: functional; conditions: N315, 24 h; in short: as §2
[10] = test system: Staphylococcus aureus; assay: Antibacterial activity against vancomycin-intermediate Staphylococcus aureus Mu50 after 24 hrs by agar dilution method; type: functional; conditions: Mu50, 24 h; in short: as §2
[11] = test system: Staphylococcus aureus; assay: Antibacterial activity against heterogeneous vancomycin-intermediate Staphylococcus aureus Mu3 after 24 hrs by agar dilution method; type: functional; conditions: Mu3, 24 h; in short: as §2
[12] = test system: Staphylococcus aureus; assay: Antibacterial activity against vancomycin-susceptible Staphylococcus aureus N315 harboring intact graR gene after 48 hrs by agar dilution method; type: functional; conditions: N315, 48 h; in short: as §1
[13] = test system: Staphylococcus aureus; assay: Antibacterial activity against mutated graR gene knockout vancomycin-susceptible Staphylococcus aureus N315 after 24 hrs by agar dilution method; type: functional; conditions: N315, 24 h; in short: as §2
[14] = test system: Staphylococcus aureus; assay: Antibacterial activity against graSR gene knockout heterogeneous vancomycin-intermediate Staphylococcus aureus Mu3 after 24 hrs by agar dilution method; type: functional; conditions: Mu3, 24 h; in short: as §2
[15] = test system: Staphylococcus aureus; assay: Antibacterial activity against vancomycin-susceptible Staphylococcus aureus N315 harboring mutated graR gene after 24 hrs by agar dilution method; type: functional; conditions: N315, 24 h; in short: as §1
[16] = test system: Staphylococcus aureus; assay: Antibacterial activity against graSR gene knockout heterogeneous vancomycin-intermediate Staphylococcus aureus Mu3 after 48 hrs by agar dilution method; type: functional; conditions: Mu3, 48 h; in short: as §2
[17] = test system: Staphylococcus aureus; assay: Antibacterial activity against mutated graSR gene knockout vancomycin-susceptible Staphylococcus aureus N315 after 48 hrs by agar dilution method; type: functional; conditions: N315, 48 h; in short: as §2
[18] = test system: Staphylococcus aureus; assay: Antibacterial activity against vancomycin-susceptible Staphylococcus aureus N315 harboring shuttle vector pYT3 after 48 hrs by agar dilution method; type: functional; conditions: N315, 48 h; in short: as §1
[19] = test system: Staphylococcus aureus; assay: Antibacterial activity against mutated graR gene knockout heterogeneous vancomycin-intermediate Staphylococcus aureus Mu3 after 48 hrs by agar dilution method; type: functional; conditions: Mu3, 48 h; in short: as §2
[20] = test system: Staphylococcus aureus; assay: Antibacterial activity against vancomycin-susceptible Staphylococcus aureus N315 after 24 hrs by agar dilution method; type: functional; conditions: N315, 24 h; in short: as §2
[21] = test system: Staphylococcus aureus; assay: Antibacterial activity against mutated graR gene knockout heterogeneous vancomycin-intermediate Staphylococcus aureus Mu3 after 24 hrs by agar dilution method; type: functional; conditions: Mu3, 24 h; in short: as §2
[22] = test system: Staphylococcus aureus; assay: Antibacterial activity against heterogeneous vancomycin-intermediate Staphylococcus aureus Mu3 harboring mutated graR gene after 24 hrs by agar dilution method; type: functional; conditions: Mu3, 24 h; in short: as §1
[23] = test system: Staphylococcus aureus; assay: Antibacterial activity against vancomycin-susceptible Staphylococcus aureus N315 harboring shuttle vector pYT3 after 24 hrs by agar dilution method; type: functional; conditions: N315, 24 h; in short: as §1
[24] = test system: Staphylococcus aureus; assay: Antibacterial activity against vancomycin-susceptible Staphylococcus aureus N315 after 48 hrs by agar dilution method; type: functional; conditions: N315, 48 h; in short: as §2
[25] = test system: Staphylococcus aureus; assay: Antibacterial activity against vancomycin-susceptible Staphylococcus aureus N315 harboring mutated graR gene after 48 hrs by agar dilution method; type: functional; conditions: N315, 48 h; in short: as §1
[26] = test system: Staphylococcus aureus; assay: Antibacterial activity against heterogeneous vancomycin-intermediate Staphylococcus aureus Mu3 harboring shuttle vector pYT3 after 48 hrs by agar dilution method; type: functional; conditions: Mu3, 48 h; in short: as §1
[27] = test system: Staphylococcus aureus; assay: Antibacterial activity against vancomycin-susceptible Staphylococcus aureus N315 harboring intact graR gene after 24 hrs by agar dilution method; type: functional; conditions: N315, 24 h; in short: as §1
[28] = test system: Staphylococcus aureus; assay: Antibacterial activity against mutated graR gene knockout vancomycin-susceptible Staphylococcus aureus N315 after 48 hrs by agar dilution method; type: functional; conditions: N315, 48 h; in short: as §2
[29] = test system: Staphylococcus aureus; assay: Antibacterial activity against vancomycin-susceptible Staphylococcus aureus N315 harboring complement system vraSR by agar dilution method

SMILES: Cc1onc(-c2ccccc2)c1C(=O)N[C@@H]1C(=O)N2[C@@H]1SC(C)(C)[C@@H]2C(=O)O [OXACILLIN]
- MIC [1]: 1020 µg/mL (≈ 2550 µM)
- MIC [2]: > 1020 µg/mL
- MIC [3]: 1020 µg/mL (≈ 2550 µM)
- MIC [4]: 1020 µg/mL (≈ 2550 µM)
- MIC [5]: 512 µg/mL (≈ 1280 µM)
- MIC [6]: 4 µg/mL (≈ 9.96 µM)
- MIC [7]: 1020 µg/mL (≈ 2550 µM)
- MIC [8]: 16 µg/mL (≈ 39.9 µM)
- MIC [9]: 0.5 µg/mL (≈ 1.25 µM)
- MIC [10]: 512 µg/mL (≈ 1280 µM)
- MIC [11]: 1020 µg/mL (≈ 2550 µM)
- MIC [12]: 1 µg/mL (≈ 2.49 µM)
- MIC [13]: 2 µg/mL (≈ 4.98 µM)
- MIC [14]: 1020 µg/mL (≈ 2550 µM)
- MIC [15]: 0.25 µg/mL (≈ 0.623 µM)
- MIC [16]: 1020 µg/mL (≈ 2550 µM)
- MIC [17]: 0.5 µg/mL (≈ 1.25 µM)
- MIC [18]: 4 µg/mL (≈ 9.96 µM)
- MIC [19]: 1020 µg/mL (≈ 2550 µM)
- MIC [20]: 2 µg/mL (≈ 4.98 µM)
- MIC [21]: 1020 µg/mL (≈ 2550 µM)
- MIC [22]: 1020 µg/mL (≈ 2550 µM)
- MIC [23]: 4 µg/mL (≈ 9.96 µM)
- MIC [24]: 8 µg/mL (≈ 19.9 µM)
- MIC [25]: 0.25 µg/mL (≈ 0.623 µM)
- MIC [26]: > 1020 µg/mL
- MIC [27]: 0.5 µg/mL (≈ 1.25 µM)
- MIC [28]: 4 µg/mL (≈ 9.96 µM)

SMILES: CCCCCCCCCC(=O)N[C@@H](Cc1c[nH]c2ccccc12)C(=O)N[C@H](CC(N)=O)C(=O)N[C@@H](CC(=O)O)C(=O)N[C@@H]1C(=O)NCC(=O)N[C@@H](CCCN)C(=O)N[C@@H](CC(=O)O)C(=O)N[C@H](C)C(=O)N[C@@H](CC(=O)O)C(=O)NCC(=O)N[C@H](CO)C(=O)N[C@@H]([C@H](C)CC(=O)O)C(=O)N[C@@H](CC(=O)c2ccccc2N)C(=O)O[C@@H]1C
- MIC [1]: 1 µg/mL (≈ 0.617 µM)
- MIC [2]: 1 µg/mL (≈ 0.617 µM)
- MIC [3]: 3 µg/mL (≈ 1.85 µM)
- MIC [4]: 3 µg/mL (≈ 1.85 µM)
- MIC [5]: 3 µg/mL (≈ 1.85 µM)
- MIC [6]: 0.5 µg/mL (≈ 0.309 µM)
- MIC [7]: 3 µg/mL (≈ 1.85 µM)
- MIC [8]: 0.5 µg/mL (≈ 0.309 µM)
- MIC [9]: 1 µg/mL (≈ 0.617 µM)
- MIC [10]: 3 µg/mL (≈ 1.85 µM)
- MIC [11]: 1 µg/mL (≈ 0.617 µM)
- MIC [12]: 0.5 µg/mL (≈ 0.309 µM)
- MIC [13]: 1 µg/mL (≈ 0.617 µM)
- MIC [14]: 0.5 µg/mL (≈ 0.309 µM)
- MIC [15]: 1 µg/mL (≈ 0.617 µM)
- MIC [16]: 0.5 µg/mL (≈ 0.309 µM)
- MIC [17]: 1 µg/mL (≈ 0.617 µM)
- MIC [18]: 0.5 µg/mL (≈ 0.309 µM)
- MIC [19]: 3 µg/mL (≈ 1.85 µM)
- MIC [20]: 0.5 µg/mL (≈ 0.309 µM)
- MIC [21]: 3 µg/mL (≈ 1.85 µM)
- MIC [22]: 3 µg/mL (≈ 1.85 µM)
- MIC [23]: 0.5 µg/mL (≈ 0.309 µM)
- MIC [24]: 0.5 µg/mL (≈ 0.309 µM)
- MIC [25]: 1 µg/mL (≈ 0.617 µM)
- MIC [26]: 2 µg/mL (≈ 1.23 µM)
- MIC [27]: 0.5 µg/mL (≈ 0.309 µM)
- MIC [28]: 1 µg/mL (≈ 0.617 µM)

SMILES: CN[C@H](CC(C)C)C(=O)N[C@H]1C(=O)N[C@@H](CC(N)=O)C(=O)N[C@H]2C(=O)N[C@H]3C(=O)N[C@H](C(=O)N[C@H](C(=O)O)c4cc(O)cc(O)c4-c4cc3ccc4O)[C@H](O)c3ccc(c(Cl)c3)Oc3cc2cc(c3O[C@@H]2O[C@H](CO)[C@@H](O)[C@H](O)[C@H]2O[C@H]2C[C@](C)(N)[C@H](O)[C@H](C)O2)Oc2ccc(cc2Cl)[C@H]1O [VANCOMYCIN]
- MIC [5]: 8 µg/mL (≈ 5.52 µM)
- MIC [29]: ≥ 4 µg/mL
- MIC [21]: 3 µg/mL (≈ 2.07 µM)
